This is an account of results in ChEMBL document CHEMBL4261529, “Rational design and optimization of selenophenes with basic side chains as novel potent selective estrogen receptor modulators (SERMs) for breast cancer therapy” (Medchemcomm, 2017).

Assay [1] addresses T1, Estrogen receptor (Homo sapiens) (UniProt P03372).
T1 sequence (whole entry): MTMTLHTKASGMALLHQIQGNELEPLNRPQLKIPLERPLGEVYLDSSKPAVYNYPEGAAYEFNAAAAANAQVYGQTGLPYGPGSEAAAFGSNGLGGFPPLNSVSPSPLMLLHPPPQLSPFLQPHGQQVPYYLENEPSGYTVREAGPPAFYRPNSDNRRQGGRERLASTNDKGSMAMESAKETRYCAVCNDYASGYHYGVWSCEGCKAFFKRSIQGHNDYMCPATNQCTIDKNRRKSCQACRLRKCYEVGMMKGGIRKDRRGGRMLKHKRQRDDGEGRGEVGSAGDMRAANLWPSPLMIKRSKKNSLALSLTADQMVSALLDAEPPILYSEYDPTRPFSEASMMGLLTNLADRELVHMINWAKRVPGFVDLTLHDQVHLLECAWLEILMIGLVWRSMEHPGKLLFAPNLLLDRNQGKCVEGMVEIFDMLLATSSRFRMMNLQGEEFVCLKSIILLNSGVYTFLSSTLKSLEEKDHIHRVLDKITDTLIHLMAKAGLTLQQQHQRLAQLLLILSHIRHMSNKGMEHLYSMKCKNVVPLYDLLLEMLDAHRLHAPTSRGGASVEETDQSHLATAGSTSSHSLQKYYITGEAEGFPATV
Kind of assay: Binding affinity to human ERalpha LBD expressed in Escherichia coli BL21(DE3) after 2 hrs by fluorescence tracer coumestrol based competitive fluorometric binding assay relative to 17beta-estradiol.

Assay [2] concerns the target T2, Estrogen receptor beta (Homo sapiens, UniProt Q92731). Put plainly: Binding affinity to human ERbeta LBD expressed in Escherichia coli BL21(DE3) after 2 hrs by fluorescence tracer coumestrol based competitive fluorometric binding assay relative to 17beta-estradiol.
The species entered for another assay is Homo sapiens. Put plainly: Ratio of relative binding affinity for human ERalpha LBD to relative binding affinity to human ERbeta LBD.
Assay [3] deals with T2, Estrogen receptor beta. Put plainly: Agonist activity at ERbeta (unknown origin) expressed in HEK293T cells assessed as transcriptional activity after 24 hrs by dual luciferase reporter gene assay relative to 17beta-estradiol. In kind it is cell-based. The method, boiled down:
(§1)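 ERβ expression vector (100 ng) plus 300 ng 3×ERE-luciferase reporter, calcium phosphate transfection into HEK293T cells plated in phenol red-free DMEM with 10% FBS. Next day, treated in triplicate with increasing doses (up to 10–5 M). For antagonist mode, 10 nM estradiol was co-added. Luciferase read 24 h later.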

Assay [4] addresses T2, Estrogen receptor beta. Put plainly: Agonist activity at ERbeta (unknown origin) expressed in HEK293T cells assessed as transcriptional activity after 24 hrs by dual luciferase reporter gene assay. Format: cell-based. In a few lines:
as §1

The next assay deals with T3, Estrogen receptor (Homo sapiens, UniProt P03372).
T3 sequence (P03372 whole entry): T1 sequence (whole entry)
Put plainly: Antagonist activity at ERalpha (unknown origin) expressed in HEK293T cells assessed as inhibition of 17beta-estradiol stimulated transcriptional activity after 24 hrs by dual luciferase reporter gene assay. In kind it is cell-based.

Assay [5] deals with T2, Estrogen receptor beta. Put plainly: Antagonist activity at ERbeta (unknown origin) expressed in HEK293T cells assessed as inhibition of 17beta-estradiol stimulated transcriptional activity after 24 hrs by dual luciferase reporter gene assay relative to 17beta-estradiol. Format: cell-based. The method, boiled down: as §1
In assay [6] the target is T2, Estrogen receptor beta. Put plainly: Antagonist activity at ERbeta (unknown origin) expressed in HEK293T cells assessed as inhibition of 17beta-estradiol stimulated transcriptional activity after 24 hrs by dual luciferase reporter gene assay. In kind it is cell-based. The method, boiled down:
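HEK293T cells kept in DMEM with 10% FBS, plated in phenol red-free DMEM/10% FBS. Calcium phosphate co-transfection with 300 ng 3×ERE-luciferase reporter and 100 ng ERβ expression vector. Next day, cells stimulated with 10 nM estradiol plus increasing compound doses (up to 10–5 M), in triplicate. Luciferase read after 24 h.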

The test system of assay [7] is MCF7. Put plainly: Antiproliferative activity against human MCF7 cells after 72 hrs by MTT assay. The conditions noted are these: MCF7, 72 h. In kind it is functional, cell-based. The method, boiled down: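 MCF-7 (ATCC), kept in DMEM with 10% FBS, were treated in triplicate for 72 h. IC50 is the average of at least three independent experiments ± SD.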
Assay [8] relates to MCF7. Put plainly: Antiproliferative activity against human MCF7 cells at 50 uM after 5 days in presence of 10 nM 17beta-estradiol by MTT assay. In kind it is functional, cell-based. The method, boiled down:
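MCF-7 cells were given 50 μM compound with or without 10 nM E2 and cultured 5 days. Viability was expressed relative to untreated cells set at 100%. Mean of three separate experiments ± range.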

The source made the active and inactive calls. The calls are words filed in the database; no cut-off is given here.

T2 sequence (Q92731 whole entry, the tested form may be a part): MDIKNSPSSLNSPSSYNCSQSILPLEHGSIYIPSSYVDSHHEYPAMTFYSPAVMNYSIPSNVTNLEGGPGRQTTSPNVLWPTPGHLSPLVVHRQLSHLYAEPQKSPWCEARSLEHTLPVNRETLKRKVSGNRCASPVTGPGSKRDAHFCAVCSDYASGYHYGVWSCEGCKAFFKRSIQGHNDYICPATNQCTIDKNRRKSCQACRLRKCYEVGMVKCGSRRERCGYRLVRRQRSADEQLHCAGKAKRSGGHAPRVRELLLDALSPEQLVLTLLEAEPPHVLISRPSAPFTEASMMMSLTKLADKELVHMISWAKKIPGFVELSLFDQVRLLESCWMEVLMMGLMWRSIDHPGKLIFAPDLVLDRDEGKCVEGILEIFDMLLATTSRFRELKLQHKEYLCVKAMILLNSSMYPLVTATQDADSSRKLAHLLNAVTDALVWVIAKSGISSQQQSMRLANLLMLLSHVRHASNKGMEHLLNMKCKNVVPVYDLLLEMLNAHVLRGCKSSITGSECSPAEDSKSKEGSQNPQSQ

Turning to `Oc1ccc(-c2c[se]cc2-c2ccc(OCCN3CCCCC3)cc2)cc1`, the results for the RBA (in assay [1]; on Estrogen receptor beta [2]) were 7.58% and 2.35%, respectively. The Ratio in the assay listed under Homo sapiens worked out at 3.3. For the same molecule, the Efficacy at Estrogen receptor beta [3] turned out to be 53.5%; at Estrogen receptor beta [5] it was 22.8%. In addition, the EC50 on Estrogen receptor beta [4] is 1.15 µM. In addition, the half-inhibitory concentration (IC50) on Estrogen receptor amounted to 1.59 µM; at Estrogen receptor beta [6], 0.451 µM; with MCF7 [7] it was 8.13 µM. In the assay with MCF7 [8], the result was inactive.
